Data taken from ChEMBL document CHEMBL3351511, “Protective effects of lupeol against D-galactosamine and lipopolysaccharide-induced fulminant hepatic failure in mice” (J Nat Prod, 2014).
Calls of active or inactive are those of the source. The calls are words filed in the database; no cut-off is given here.

Columns and labels:
[1] = tested on: Mus musculus; test: Protective effect in GalN/LPS-induced ICR mouse FHF liver injury model assessed as increase in I-kappaB protein level at 100 mg/kg, po administered 1 hr prior to GalN/LPS challenge measured after 6 hrs by Western blotting analysis relative to vehicle-treated control; format: functional, organism-based; design: dose 100 mg/kg
Procedure, shortened: (§1)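 Oral pretreatment in olive oil 1 h before ip GalN (800 mg/kg)/LPS (40 μg/kg); liver harvested at 6 h and stored at −75 °C. SDS-PAGE and PVDF transfer used total extract (16−20 μg) for TLR4, MyD88, TRIF, IRAK-1, TRAF6 and IRAK-M, cytosolic (16 μg) for IκB, and nuclear (12 μg) for NF-κB p65. Blots were blocked in 5% milk, given primary antibody overnight at 4 °C, developed by ECL and quantified by densitometry as fold change; n = 6−8.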

[2] = tested on: Mus musculus; test: Protective effect in GalN/LPS-induced ICR mouse FHF liver injury model assessed as reduction in TRIF protein level at 100 mg/kg, po administered 1 hr prior to GalN/LPS challenge measured after 6 hrs by Western blotting analysis relative to vehicle-treated control; format: functional, organism-based; design: dose 100 mg/kg; procedure, shortened: as §1
[3] = tested on: Mus musculus; test: Protective effect in GalN/LPS-induced ICR mouse FHF liver injury model assessed as reduction in IL-6 mRNA expression at 100 mg/kg, po administered 1 hr prior to GalN/LPS challenge measured after 6 hrs by RT-PCR analysis relative to vehicle-treated control; format: functional, organism-based; design: dose 100 mg/kg
Procedure, shortened: (§2)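 Oral pretreatment in olive oil 1 h before ip GalN (800 mg/kg)/LPS (40 μg/kg), with liver collected at 6 h. mRNA quantified by SYBR green real-time RT-PCR. Cycling: TNF-α 45 cycles (94/65/72 °C) and IL-6 32 cycles (94/58/72 °C). Levels normalized to β-actin by the Ct method. Mean ± SEM, n = 6−8.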

[4] = tested on: Mus musculus; test: Effect on serum IL-6 level in GalN/LPS-induced ICR mouse FHF liver injury model at 100 mg/kg, po administered 1 hr prior to GalN/LPS challenge measured after 6 hrs by ELISA (reference value: 654.1 +/- 19.7 pg/ml); format: functional
[5] = tested on: Mus musculus; test: Protective effect in GalN/LPS-induced ICR mouse FHF liver injury model assessed as reduction in NF-kappaB protein level at 100 mg/kg, po administered 1 hr prior to GalN/LPS challenge measured after 6 hrs by Western blotting analysis relative to vehicle-treated control; format: functional, organism-based; design: dose 100 mg/kg; procedure, shortened: as §1
[6] = tested on: Mus musculus; test: Effect on serum TNF-alpha level in ICR mouse at 100 mg/kg, po after 1 hr by ELISA (reference value: 42.6 +/- 1.7 pg/ml); format: ADME, organism-based; design: dose 100 mg/kg, route oral; conditions: in vivo
[7] = tested on: Mus musculus; test: Protective effect in GalN/LPS-induced ICR mouse FHF liver injury model assessed as reduction in IRAK1 protein level at 100 mg/kg, po administered 1 hr prior to GalN/LPS challenge measured after 6 hrs by Western blotting analysis relative to vehicle-treated control; format: functional, organism-based; design: dose 100 mg/kg; procedure, shortened: as §1
[8] = tested on: Mus musculus; test: Effect on serum IL-6 level in ICR mouse at 100 mg/kg, po after 1 hr by ELISA (reference value: 73.3 +/- 13.1 pg/ml); format: ADME, organism-based; design: dose 100 mg/kg, route oral; conditions: in vivo
[9] = tested on: Mus musculus; test: Effect on liver histology in ICR mouse at 100 mg/kg, po after 1 hr by hematoxylin/eosin-labeled microscopic analysis relative to control; format: ADME, organism-based; design: dose 100 mg/kg, route oral; conditions: in vivo
Procedure, shortened: (§3)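 Liver taken 6 h after challenge, fixed in 10% neutral-buffered formalin, paraffin-embedded, cut at 5 μm, H&E-stained. One pathologist scored random nonconsecutive fields blinded at 200×; n = 6−8.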

[10] = tested on: Mus musculus; test: Protective effect in GalN/LPS-induced ICR mouse FHF liver injury model assessed as reduction in TNF-alpha mRNA expression at 100 mg/kg, po administered 1 hr prior to GalN/LPS challenge measured after 6 hrs by RT-PCR analysis relative to vehicle-treated control; format: functional, organism-based; design: dose 100 mg/kg; procedure, shortened: as §2
[11] = tested on: Mus musculus; test: Protective effect in po dosed GalN/LPS-induced ICR mouse FHF liver injury model assessed as survival administered 1 hr prior to GalN/LPS challenge measured up to 24 hrs; format: functional, organism-based
[12] = tested on: Mus musculus; test: Effect on liver histology in GalN/LPS-induced ICR mouse FHF liver injury model assessed as reversal of necrosis and inflammatory cell infiltration at 100 mg/kg, po administered 1 hr prior to GalN/LPS challenge measured after 6 hrs by hematoxylin/eosin-labeled microscopic analysis; format: functional, organism-based; design: dose 100 mg/kg; procedure, shortened: as §3
[13] = tested on: Mus musculus; test: Protective effect in GalN/LPS-induced ICR mouse FHF liver injury model assessed as increase in IRAK-M protein level at 100 mg/kg, po administered 1 hr prior to GalN/LPS challenge measured after 6 hrs by Western blotting analysis relative to vehicle-treated control; format: functional, organism-based; design: dose 100 mg/kg; procedure, shortened: as §1
[14] = tested on: Mus musculus; test: Effect on serum ALT level in ICR mouse at 100 mg/kg, po after 1 hr (reference value: 57.4 +/- 8.8 U/L); format: ADME, organism-based; design: dose 100 mg/kg, route oral; conditions: in vivo
[15] = tested on: Mus musculus; test: Effect on serum ALT level in GalN/LPS-induced ICR mouse FHF liver injury model at 100 mg/kg, po administered 1 hr prior to GalN/LPS challenge measured after 6 hrs (reference value: 2704 +/- 244.2 U/L); format: functional
[16] = tested on: Mus musculus; test: Protective effect in GalN/LPS-induced ICR mouse FHF liver injury model assessed as reduction in TLR4 protein level at 100 mg/kg, po administered 1 hr prior to GalN/LPS challenge measured after 6 hrs by Western blotting analysis relative to vehicle-treated control; format: functional, organism-based; design: dose 100 mg/kg; procedure, shortened: as §1
[17] = tested on: Mus musculus; test: Protective effect in GalN/LPS-induced ICR mouse FHF liver injury model assessed as reduction in MyD88 protein level at 100 mg/kg, po administered 1 hr prior to GalN/LPS challenge measured after 6 hrs by Western blotting analysis relative to vehicle-treated control; format: functional, organism-based; design: dose 100 mg/kg; procedure, shortened: as §1
[18] = tested on: Mus musculus; test: Toxicity in ICR mouse assessed as survival at 100 mg/kg, po; format: organism-based; design: dose 100 mg/kg, route oral; conditions: in vivo
Procedure, shortened: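 One hour later they received intraperitoneal PBS vehicle in place of GalN/LPS. Survival was monitored up to 24 h, with 10 mice per survival group, alongside vehicle-only controls.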

[19] = tested on: Mus musculus; test: Protective effect in GalN/LPS-induced ICR mouse FHF liver injury model assessed as reduction in TRAF6 protein level at 100 mg/kg, po administered 1 hr prior to GalN/LPS challenge measured after 6 hrs by Western blotting analysis relative to vehicle-treated control; format: functional, organism-based; design: dose 100 mg/kg; procedure, shortened: as §1
[20] = tested on: Mus musculus; test: Effect on serum TNF-alpha level in GalN/LPS-induced ICR mouse FHF liver injury model at 100 mg/kg, po administered 1 hr prior to GalN/LPS challenge measured after 6 hrs by ELISA (reference value: 250.8 +/- 5.4 pg/ml); format: functional

For `C=C(C)[C@@H]1CC[C@]2(C)CC[C@]3(C)[C@H](CC[C@@H]4[C@@]5(C)CC[C@H](O)C(C)(C)[C@@H]5CC[C@]43C)[C@@H]12` [LUPEOL], the Activity [1] was “Active”, the Activity [2] was “inactive” and the Activity [3] was “Active”. The Activity [4] was 108.8 pg/mL, the Activity [5] was “Active” and the Activity [6] was 41 pg/mL. For the same compound, the Activity [7] was “Active”, the Activity [8] was 75.1 pg/mL and the Activity [9] was “Non-toxic”. The Activity [10] was “Active”, the Activity [11] was “Dose-dependent effect” and the Activity [12] was “Active”. For the same compound, the Activity [13] was “Active”, the Activity [14] was 58.1 U/L and the Activity [15] was 682 U/L. For the same compound, the Activity [16] was “Active”, the Activity [17] was “Active” and the Activity [18] was “Non-toxic”. For the same compound, the Activity [19] was “Active” and the Activity [20] was 109 pg/mL.
